Changes are numbered by the printed parent chain. Where a SMILES comes first, the peptide text is derived from it. The star is where a group is joined. Cbz = O=C(OCc1ccccc1)*
T1: Y120A-SPSB2 (12–224) (mouse, UniProt O88838 12-224, Y120A)
T1 sequence (looked up): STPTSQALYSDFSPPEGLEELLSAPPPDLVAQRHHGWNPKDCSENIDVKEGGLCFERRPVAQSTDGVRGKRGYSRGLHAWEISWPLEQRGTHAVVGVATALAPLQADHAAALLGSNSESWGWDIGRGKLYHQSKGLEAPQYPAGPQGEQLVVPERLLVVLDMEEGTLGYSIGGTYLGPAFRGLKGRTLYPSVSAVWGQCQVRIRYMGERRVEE

T2: SPSB2 SPRY domain (residues 12–224) (mouse, UniProt O88838 12-224)
T2 sequence (looked up): T1 sequence (looked up) with A109Y

B1: Par-4: prostate apoptosis response protein 4, SPSB binding partner containing ELNNNL (human) (protein, UniProt Q96IZ0 1-340, looked up)
PRKC apoptosis WT1 regulator …: MATGGYRTSSGLGGSTTDFLEEWKAKREKMRAKQNPPGPAPPGGGSSDAAGKPPAGALGTPAAAAANELNNNLPGGAPAAPAVPGPGGVNCAVGSAMLTRAAPGPRRSEDEPPAASASAAPPPQRDEEEPDGVPEKGKSSGPSARKGKGQIEKRKLREKRRSTGVVNIPAAECLDEYEDDEAGQKERKREDAITQQNTIQNEAVNLLDPGSSYLLQEPPRTVSGRYKSTTSVSEEDVSSRYSRTDRSGFPRYNRDANVSGTLVSSSTLEKKIEDLEKEVVRERQENLRLVRLMQDKEEMIGKLKEEIDLLNRDLDDIEDENEQLKQENKTLLKVVGQLTR
B2: iNOS N-terminal peptide, wild type (Ac-KEEKDINNNVKKT-NH2) (peptide)
peptide: Ac-KEEKDINNNVKKT-NH2
B3: iNOS N-terminal peptide B (Ac-KEAKDINNNVKKT-NH2) (peptide)
peptide: Ac-KEAKDINNNVKKT-NH2
B4: iNOS N-terminal peptide C (Ac-KEEADINNNVKKT-NH2) (peptide)
peptide: Ac-KEEADINNNVKKT-NH2
B5: iNOS N-terminal peptide D (Ac-KEAADINNNVKKT-NH2) (peptide)
peptide: Ac-KEAADINNNVKKT-NH2
B6: iNOS N-terminal peptide E (Ac-KEEKAINNNVKKT-NH2) (peptide)
peptide: Ac-KEEKAINNNVKKT-NH2
B7: iNOS N-terminal peptide F (Ac-KEEKDANNNVKKT-NH2) (peptide)
peptide: Ac-KEEKDANNNVKKT-NH2
B8: iNOS N-terminal peptide G (Ac-KEEKDIANNVKKT-NH2) (peptide)
peptide: Ac-KEEKDIANNVKKT-NH2
B9: iNOS N-terminal peptide H (Ac-KEEKDIQNNVKKT-NH2) (peptide)
peptide: Ac-KEEKDIQNNVKKT-NH2
B10: iNOS N-terminal peptide I (Ac-KEEKDINANVKKT-NH2) (peptide)
peptide: Ac-KEEKDINANVKKT-NH2
B11: iNOS N-terminal peptide L (Ac-KEEKDINNNAKKT-NH2) (peptide)
peptide: Ac-KEEKDINNNAKKT-NH2
B12: iNOS N-terminal peptide M (Ac-KEEKDINNNVKAT-NH2) (peptide)
peptide: Ac-KEEKDINNNVKAT-NH2
B13: iNOS N-terminal peptide N (Ac-KEEKDINNNAKAT-NH2) (peptide)
peptide: Ac-KEEKDINNNAKAT-NH2
B14: iNOS N-terminal peptide O (Ac-KEEADINNNAKAT-NH2) (peptide)
peptide: Ac-KEEADINNNAKAT-NH2

Tested on: iNOS degradation in Spsb2T/+ BMDMs
Experiment: iNOS degradation in Spsb2T/+ BMDMs after LPS/IFN-γ stimulation and wash
Type: cell-based, mouse
Settings: 10 µM MG-132 in fresh medium after wash
In short: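 Bone marrow macrophages (>95% CD11b+ after 6 d culture) from littermate controls, SPSB2-transgenic or SOCS-box-deleted transgenic mice, stimulated overnight with LPS/IFN-γ or left unstimulated. Washed, refed with medium ±10 µM MG-132 (proteasome inhibitor), lysed at set times after wash. Lysates run on SDS-PAGE, blotted with anti-iNOS, peroxidase secondary and ECL. Membranes stripped (0.1 M Gly, pH 2.9) and reprobed for tubulin as loading control.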

Row | Molecule | effect on enhanced iNOS degradation
1 | CC(C)C[C@@H](C=O)NC(=O)[C@H](CC(C)C)NC(=O)[C@H](CC(C)C)NC(=O)OCc1ccccc1 [MG-132] (Cbz-Leu-Leu-Leu-aldehyde) | abrogated

Biological target: SPSB1
Experiment: not given
Settings: SPSB1 binding to Par-4; ref Woo et al., 2006; cited from earlier work

Row | Molecule | Kd
2 | B1 | 146 nM

Biological target: SPSB2
Experiment: not given
Settings: SPSB2 binding to Par-4; ref Woo et al., 2006; cited from earlier work

Row | Molecule | Kd
3 | B1 | 4700 nM

Biological target: T1, Y120A-SPSB2 (12–224)
Experiment: ITC
Settings: not given

Row | Molecule | fold reduction of affinity against wild-type SPSB2 (12–224)
4 | B2 | ~5000 fold

Biological target: T2, SPSB2 SPRY domain (residues 12–224)
Experiment: ITC
Settings: not given

Row | Molecule | Kd
5 | B2 | 13.3 ± 3 nM
6 | B3 | 14 ± 3 nM
7 | B4 | 127 ± 23 nM
8 | B5 | 65.4 ± 7.4 nM
9 | B6 | 21600 ± 750 nM
10 | B7 | 23.5 ± 9.9 nM
11 | B8 | 17200 nM
12 | B9 | 40500 nM
13 | B10 | 826 ± 20 nM
14 | B11 | 56.8 ± 11.2 nM
15 | B12 | 29.8 ± 12.2 nM
16 | B13 | 180 ± 39 nM
17 | B14 | 311 ± 37 nM
